# Shown are actives, neighbours in structure and some others; about 2.5% of the full set was active somewhere.
# PglD inh: C. jejuni PglD acetyltransferase inhibitors, primary screen, biochemical, DTNB colorimetric, single point. 0.098% of 360,000 active. inhibition, % at 12.5 µM. AID 602405, 2012. purified PglD enzyme, DTNB colorimetric CoA detection; in the data active = inhibition above about 16%, passing the limit was not always enough
# SIRT5 block: SIRT5 desuccinylase inhibitors, primary screen, biochemical, fluorescence imaging, single point, set 5. AID 652115, 2013. NAD-dependent protein deacylase sirtuin-5, mitochondrial (Homo sapiens), Q9NXA8. 1.1% of 330,000 active. Purified SirT5, succinyl-peptide AMC, trypsin-coupled fluorescence. inhibition, % at 15 µM; in the data active = inhibition above about 15%
# E-sel inducer: E-selectin induction in HUVECs, primary screen, imaging, HUVEC, immunofluorescence imaging, single point | P16581 | 0.37% of 260,000 active | activation, % at 7.58 µM | AID 686992, 2013 | normalized: neutral wells 0, TNF-alpha wells 100;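 active = mean E-selectin-positive cell signal at least 10% of the positive control, reached in at least 60% of replicates, without over 20% cell loss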
# Target sequence (P16581 whole entry, looked up): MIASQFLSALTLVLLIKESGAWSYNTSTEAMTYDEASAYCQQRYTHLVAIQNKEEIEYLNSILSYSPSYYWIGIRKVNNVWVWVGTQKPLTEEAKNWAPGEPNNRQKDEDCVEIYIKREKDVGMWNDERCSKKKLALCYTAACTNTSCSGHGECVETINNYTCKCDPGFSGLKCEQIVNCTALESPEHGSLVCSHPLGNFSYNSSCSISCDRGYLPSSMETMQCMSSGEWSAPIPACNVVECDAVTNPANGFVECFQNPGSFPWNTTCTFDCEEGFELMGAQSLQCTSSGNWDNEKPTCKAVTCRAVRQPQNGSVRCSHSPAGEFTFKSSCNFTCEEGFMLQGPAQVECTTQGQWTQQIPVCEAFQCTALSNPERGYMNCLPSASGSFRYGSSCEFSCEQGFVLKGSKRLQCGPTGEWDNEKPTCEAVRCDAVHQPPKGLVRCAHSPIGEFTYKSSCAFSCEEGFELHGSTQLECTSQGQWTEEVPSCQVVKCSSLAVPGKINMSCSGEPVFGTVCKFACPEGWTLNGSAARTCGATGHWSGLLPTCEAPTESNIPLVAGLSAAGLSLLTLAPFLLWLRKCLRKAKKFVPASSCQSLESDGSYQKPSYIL
#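 System: HUVEC, human umbilical vein endothelial cells; quantity: 3,000 cells/well; buffer or medium: EGM-2 medium, gelatin-coated wells; dosing: single-point compound dose; detection: immunofluorescence imaging; evaluation: % PE-positive cells; benchmarks: TNF-alpha, DMSO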
# DENV2 CPE: inhibitors of DENV2 cytopathic effect, primary screen, cell-based, plate reader, single concentration | DENV2-infected cells, cytopathic effect rescue | AID 651640, 2012 | 1.7% of 350,000 active | CPE inhibition, % at 9.99 µM; in the data active = CPE inhibition above about 20%, passing the limit was not always enough; tested in BHK-21 cells
# ERAP1 inh: human ERAP1 aminopeptidase inhibitors, primary screen, biochemical, single point, plate reader; 0.15% of 340,000 active; AID 652197, 2013; inhibition, % at 10.7 µM; Endoplasmic reticulum aminopeptidase 1 (Homo sapiens), Q9NZ08; recombinant ERAP1, Leu-AMC fluorescence, 60 min;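 active = mean replicate inhibition of at least 30%, or all replicates individually reaching that 30% level; inactive = mean below 30% and not every replicate reaching it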
# Numbers stand for hits; – = inactive; ? = inconclusive; · = not tested or not shown; ! = repeats disagree.
SMILES,PglD inh,SIRT5 block,E-sel inducer,DENV2 CPE,ERAP1 inh
O=C(NC1CCCC1)[C@@H]1[C@@H](CO)[C@@H]2Cn3c(ccc(-c4ccccc4)c3=O)[C@H]1N2CC1CC1,·,–,–,25,–
COc1ccccc1-c1ccc2c(c1)O[C@@H](CN(C)Cc1ccc3c(c1)OCO3)[C@@H](C)CN([C@H](C)CO)S2(=O)=O,–,17.2,·,–,–
CCCCN(C)CCNC(=O)c1ccc(Cn2c(=S)[nH]c3ccc(Br)cc3c2=O)cc1,·,49.3,·,–,–
C[C@@H]1CN([C@@H](C)CO)C(=O)c2cc(NS(=O)(=O)c3cccs3)ccc2O[C@H]1CN(C)S(C)(=O)=O,–,–,–,?,–
O=C1CN(C(=O)COc2ccc(Cl)c(Cl)c2)c2ccccc2N1,·,–,·,–,–
C[C@@H]1CCCCO[C@@H](CN(C)C(=O)Nc2ccc(C(F)(F)F)cc2)[C@@H](C)CN([C@H](C)CO)C(=O)c2cc(NC(=O)c3ccncc3)ccc2O1,·,·,–,28,–
COc1cccc(NC(=O)N(C)C[C@H]2OCc3cn(nn3)CCCC(=O)N([C@H](C)CO)C[C@H]2C)c1,·,·,–,·,·
COc1ccc(S(=O)(=O)N(C)C[C@H]2Oc3ccc(NC(=O)c4ccncc4)cc3C(=O)N([C@H](C)CO)C[C@H]2C)cc1,–,–,27.7,–,–
CO[C@@H]1CN(C)C(=O)c2ccc(NC(=O)C3CCC3)cc2OC[C@H](C)N(CC2CCCCC2)C[C@H]1C,–,–,–,–,–
Nc1ncnc2c1ncn2[C@@H]1O[C@H](CNCc2cn(CC(=O)NC3CC3)c3ccccc23)[C@@H](O)[C@H]1O,–,–,–,–,–
COc1ccc(CNC(=O)CCC(=O)c2ccccc2)cc1,–,–,–,–,–
COc1ccc(CN(C)C[C@@H]2Oc3ccc(NS(=O)(=O)c4ccccc4)cc3C(=O)N([C@@H](C)CO)C[C@@H]2C)cc1,–,–,–,–,–
C[C@@H]1CN([C@@H](C)CO)C(=O)c2cc(NC(=O)CCCN(C)C)ccc2O[C@@H](C)CCCCO[C@@H]1CN(C)S(=O)(=O)c1ccccc1,–,–,–,31,–
C[C@@H]1CN([C@H](C)CO)C(=O)c2cc(NC(=O)NC3CCCCC3)ccc2O[C@@H](C)CCCCO[C@H]1CN(C)C(=O)Nc1ccc2c(c1)OCO2,–,·,–,101,·
CCC(C)[C@H]1CNCCN1CCc1cc(C(F)(F)F)cc(C(F)(F)F)c1 (stereo partly drawn),–,·,–,43.9,–
Cc1cnnn1-c1ccc([N+](=O)[O-])cc1,·,–,·,–,–
Cc1noc(C)c1NC(=O)Nc1ccc2c(c1)CC(=O)N([C@@H](C)CO)C[C@H](C)[C@H](CN(C)Cc1ccc(C(=O)O)cc1)O2,–,–,–,–,–
C[C@@H]1CN([C@@H](C)CO)C(=O)Cc2cc(NC(=O)Nc3ccc(C(F)(F)F)cc3)ccc2O[C@@H]1CN(C)C(=O)Nc1cccc2ccccc12,–,–,–,–,–
C[C@H]1CN([C@@H](C)CO)C(=O)Cc2cc(NC(=O)Cc3ccccc3)ccc2O[C@H]1CN(C)Cc1ccc(Oc2ccccc2)cc1,–,17,–,–,–
CCc1nc2ccc(C(=O)N3CCCC(C(N)=O)C3)cn2c1N(C=O)CC (stereo not drawn),–,–,–,26.5,–
CC(C)n1cnc2c(oc3ccccc32)c1=O,–,–,–,–,–
Cc1nc2cc(NC(=O)Nc3cccc([N+](=O)[O-])c3)ccc2n1C,–,–,·,35,–
COc1cccc(S(=O)(=O)Nc2ccc3c(c2)OC[C@@H](C)N(Cc2cc(F)ccc2F)C[C@@H](C)[C@H](OC)CN(C)C3=O)c1,–,20,–,–,–
O=S(=O)(c1ccc(F)cc1)N1CCN(c2ncccn2)CC1,·,–,–,–,·
Cc1n(C)c2cc(Cl)ccc2[n+]1Cc1ccccc1,·,–,·,·,–
SMILES,PglD inh,SIRT5 block,E-sel inducer,DENV2 CPE,ERAP1 inh
C[C@H](CO)N1C[C@H](C)[C@@H](CN(C)C(=O)Nc2ccc3c(c2)OCO3)Oc2c(NC(=O)C3CC3)cccc2C1=O,–,22!,–,–,–
O=C(C[C@H]1CC[C@H]2[C@@H](COC[C@@H](O)CN2C(=O)c2ccc3c(c2)OCO3)O1)NCCN1CCCC1,·,–,–,27,–
O=[N+]([O-])c1c(Nc2ccccc2O)cc(Cl)c2nonc12,–,–,–,–,–
CCCN1CCN(C(=O)c2ccc3nc(CC)c(CC)nc3c2)CC1,–,20,–,–,–
CC(C)NC(=O)N(C)C[C@H]1OCCCC[C@@H](C)Oc2ccc(NC(=O)Nc3ccc(F)cc3)cc2C(=O)N([C@H](C)CO)C[C@@H]1C,–,–,–,–,–
O=C(C1CCCC1)N1C[C@@H]2N[C@H](C1)C2c1ccc(-c2cccc(F)c2)cc1 (stereo partly drawn),·,–,–,47.3!,–
C[C@@H]1CN([C@@H](C)CO)C(=O)Cc2cc(NC(=O)Cn3cnnn3)ccc2O[C@@H]1CN(C)S(=O)(=O)c1ccc(Cl)cc1,–,–,–,–,–
O=C([C@@H]1[C@@H](CO)[C@@H]2Cn3c(cccc3=O)[C@H]1N2Cc1ccccc1)N1CCCCC1,–,–,–,50,–
COc1ccc([C@H]2CC(=O)C=C(c3ccc(OC(F)(F)F)cc3)C2)cc1,–,·,–,–,–
COc1cccc(CNC(=O)C[C@H]2C=C[C@@H](NC(=O)C3CC3)[C@@H](CO)O2)c1,–,–,–,–,–
CC(C)C[C@@H](CN1C(=O)C(=O)NC[C@@H]1CC(C)C)NC(=O)Cc1ccccc1,–,·,·,43,–
Cc1ccc(-c2nc(CS(=O)CC(=O)NCCN3CCCCCC3)c(C)o2)cc1 (stereo not drawn),–,–,·,–,–
Cn1c(SCc2nc(-c3ccccc3)no2)nnc1-c1cccs1,–,·,·,·,·
O=C1CN(C(=O)NCC(=O)N[C@H](C(=O)O)c2ccccc2)c2ccccc2N1,–,18,·,–,–
C[C@@H]1CN([C@H](C)CO)C(=O)c2cccc(NC(=O)Nc3ccc4c(c3)OCO4)c2O[C@H]1CN(C)C(=O)Nc1ccccc1,–,·,–,100,·
Cc1ccc(SCc2cc(=O)n3[nH]c(C)nc3n2)cc1,–,·,·,·,·
C[C@@H]1CCCCO[C@H](CN(C)S(=O)(=O)c2ccc(F)cc2)[C@@H](C)CN([C@@H](C)CO)C(=O)c2cc(NS(=O)(=O)c3ccccc3)ccc2O1,–,17,–,–,–
N#Cc1ccc(-c2ccc([C@H]3[C@@H](CO)N4CCCCN(S(=O)(=O)c5ccccc5)C[C@@H]34)cc2)cc1,–,–,–,45.7,–
O=S(=O)(c1ccc(F)cc1)N1CCCN(c2nccc(C(F)(F)F)n2)CC1,–,–,30,–,·
CC(C)NC(=O)Nc1ccc2c(c1)CC(=O)N([C@@H](C)CO)C[C@@H](C)[C@H](CN(C)Cc1ccc(-c3ccccc3)cc1)O2,–,–,·,30,–

# Bioassay records deposited in PubChem by Broad Institute.
